Source: PubChem BioAssay (several laboratories)
MEKK2mut PB1 HTS: signal of MEK5 binding to mutant human MEKK2 PB1 domain; bead flow cytometry, Alexa488-MEK5 binding to MEKK2 mutant; hit rate 0.35% among 290,000; percent response, % at 10 µM; in the data active = percent response above about 24%, passing the limit was not always enough
MEKK2wt PB1 HTS: raises or lowers MEK5 binding to wildtype human MEKK2 PB1 domain; Q9Y2U5; bead flow cytometry, Alexa488-MEK5 binding to MEKK2 WT; actives lie on both sides; binding response (% of control), % at 10 µM; hit rate 1.1% among 290,000; AID 1531; in the data active = binding response below about 67% or above about 130%
ABCB1 inh: blocks JC-1 efflux by human ABCB1 transporter; CCRF-Adr cells, flow cytometry; AID 1326; inhibition, % at 6.6 µM; P08183; hit rate 0.067% among 190,000; in the data active = inhibition above about 40%;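 also: 0% = vehicle and 100% = reference inhibitor; higher value means more JC-1 retained so stronger ABCB1 efflux block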
WT yeast gro inh: growth inhibition of WT yeast, mitochondrial fusion screen | mitochondrial fusion phenotypic screen, WT strain | inhibition, % at 10 µM | hit rate 2.1% among 190,000 | AID 1362; in the data active = inhibition above about 58%; tested in S. cerevisiae
MEKK3 PB1 HTS: raises or lowers MEK5 binding to the human MEKK3 PB1 domain | bead-based flow cytometry, Alexa488-MEK5 binding to MEKK3; actives lie on both sides; 0 = blocked by unlabeled MEK5, 100 = vehicle | binding response (% of control), % at 10 µM | hit rate 1.4% among 290,000;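 active = binding response more than 3 SD above or below the average of its plate-row segment, actives on both sides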;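 also: Alexa488 bead fluorescence after subtracting the streptavidin-only scavenger bead signal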
ABCG2 block: inhibitors of human ABCG2 transporter, ABCB1 counter-screen. hit rate 0.1% among 190,000. Q9UNQ0. inhibition, % at 6.6 µM. IgMXP3 cells, JC-1 efflux, flow cytometry;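 active = inhibition above 80%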;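 also: 0% = DMSO and 100% = nicardipine control wells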
Target sequence (Q9UNQ0 whole entry, looked up): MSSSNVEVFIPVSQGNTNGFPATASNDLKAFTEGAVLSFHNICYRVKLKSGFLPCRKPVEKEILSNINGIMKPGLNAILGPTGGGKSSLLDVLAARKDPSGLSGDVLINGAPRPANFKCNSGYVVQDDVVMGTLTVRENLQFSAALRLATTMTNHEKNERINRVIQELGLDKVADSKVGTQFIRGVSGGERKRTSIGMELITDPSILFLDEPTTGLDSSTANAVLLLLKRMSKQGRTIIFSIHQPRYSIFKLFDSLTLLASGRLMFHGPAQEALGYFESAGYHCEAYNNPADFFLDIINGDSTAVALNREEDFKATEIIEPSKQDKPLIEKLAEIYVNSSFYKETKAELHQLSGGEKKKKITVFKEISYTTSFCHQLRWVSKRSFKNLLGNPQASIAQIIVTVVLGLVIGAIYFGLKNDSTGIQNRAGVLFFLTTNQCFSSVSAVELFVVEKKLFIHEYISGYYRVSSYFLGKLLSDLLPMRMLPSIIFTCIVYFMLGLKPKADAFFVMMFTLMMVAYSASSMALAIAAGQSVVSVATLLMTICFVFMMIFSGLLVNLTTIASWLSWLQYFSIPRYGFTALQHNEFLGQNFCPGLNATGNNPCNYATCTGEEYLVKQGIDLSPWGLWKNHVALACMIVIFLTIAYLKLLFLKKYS
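Assay system – ABCG2 IgMXP3 and barcoded ABCB1 CCRF-Adr cell mix · Input – 3 million cells/mL in well · Reagent – JC-1 fluorescent substrate · Compound – single test compound dose, 6.6 µM final · Timing – 10 min exposure at 25 °C with rotation, no wash · Detection – flow cytometry of retained JC-1 fluorescence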
Numbers without * were called inactive; nt = not tested or not shown; + = active, no number; [ ] = remark or other dose. Sampled rows, rich in hits. Any-hit rate of the full collection: about 3.5%.

SMILES	MEKK2mut PB1 HTS	MEKK2wt PB1 HTS	ABCB1 inh	WT yeast gro inh	MEKK3 PB1 HTS	ABCG2 block
C/C(=N\O)c1ccc2c3c([nH]c2c1)CCCC3	1	100	0	74*	102	1
CN(C)S(=O)(=O)c1cccc(NC(=O)CN2C(=O)NC3(CCc4ccccc4C3)C2=O)c1 (configuration not stated)	-7	94	nt	nt	100	nt
CC1C/C(=N\NC(=S)NCc2ccccc2)CC(C)(C)C1 (configuration not stated)	-1	96	0	64*	101	1
O=P(O)(Cc1ccccc1)Cc1ccccc1	18	122	nt	nt	118	nt
CSC1=NSC2=NC(=O)/C(=C/c3coc4ccccc4c3=O)C(=N)N12	-1	96	34	4	122	+
CCN(CC)CCCNc1nc(SC)nc2sc3c(c12)CCN(C)C3	30*	153*	nt	nt	99	nt
CCNC(=S)N/N=C/c1sc(N2CCCCC2)nc1-c1cccs1	5	103	-5	53	112	-10
O=C1c2ccccc2-c2onc3c(N4CCN(CCO)CC4)cc(N4CCN(C(=O)c5ccco5)CC4)c1c23	3	85	nt	nt	81*[inhibitor]	nt
CCOc1ccc(CCNC(=O)C2CCCN(c3ncnc4c3nc3n4CCCCC3)C2)cc1 (configuration not stated)	3	99	nt	nt	98	nt
CC1=C(C(=O)OCC2CCCO2)C(c2ccc(Cl)cc2)NC(=O)N1 (configuration not stated)	-2	98	1	-15	96	3
COc1ccccc1C(=O)NNC(=S)NC(=O)c1ccco1	19	107	0	87*	100	0
CC(C)c1ccccc1OCC(=O)NC1CCCc2ccccc21 (configuration not stated)	11	102	1	61*	100	12
COc1ccc(C(=O)c2cnc3cc4c(cc3c2C)OCO4)cc1	6	108	-1	16	106	nt
CCc1ccc(C(=O)NCc2cnn(C)c2)s1	3	106	1	-7	103	4
COc1ccc(Sc2nc(-c3ccccn3)ncc2OC)cc1	1	102	3	63	112	10
O=C(CN1CCc2ccccc2C1)Nc1ccccc1N1CCCCCC1	-1	104	3	61*	99	35
COC(=O)C1CCN(C2CC(=O)N(c3cc(C)cc(C)c3)C2=O)CC1 (configuration not stated)	-21	73	0	3	78	0
Cc1ccc(Cn2nnc3c(=O)n(CC(=O)N4CCCc5ccccc54)cnc32)cc1	7	104	0	-1	97	2
COCCNC(=S)N(C)C1(c2ccccc2Cl)CCCCC1=O (configuration not stated)	3	102	1	3	100	1
Cc1cccc(NC(=O)c2ccc(NC(C)c3ccccc3)c([N+](=O)[O-])c2)n1 (configuration not stated)	1	104	3	-2	98	30
C=CCNC(=S)N(CC)c1cccc2ccccc12	-3	97	1	62*	100	2
O=C(c1ccc2[nH]c3c(c2c1)CCCC3)N1CCN(c2ccc(F)cc2)CC1	-1	103	0	74*	100	5
Cc1ccccc1/C(N)=N/OC(=O)N1c2ccccc2Sc2ccccc21	nt	nt	0	83*	nt	1
COc1cc(CN2CCN(S(=O)(=O)c3ccc(F)cc3)CC2)cc(OC)c1OC	3	100	1	-5	102	2
O=C1CCCCC1C(Nc1ccc(Br)cc1)c1ccccc1 (configuration not stated)	nt	nt	0	65*	nt	1
CCc1nc2nc(C)c(NS(=O)(=O)c3ccc(Cl)cc3)c(=O)n2[nH]1	-5	97	nt	nt	102	nt
Cc1[nH]c2ccc(C(=O)N3CCN(c4ccc(F)cc4)CC3)cc2c1C	0	102	nt	nt	102	nt
O=C(CSCc1nc2ccccc2[nH]1)Nc1ccc2ccccc2c1	5	102	2	2	99	11
O=C(CCCCCC(=O)N(CCO)CCO)N(CCO)CCO	5	104	-2	16	103	-2
